What was measured:
[1] = Inhibition of Escherichia coli IspC by photometric assay
Outline: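 NADPH-coupled photometric read at 340 nm, room temperature. Inhibitor 1:3 dilutions over about 200–0.003 μM. Started with 1-deoxy-D-xylulose 5-phosphate, final 0.5–5.0 mM. IC50 from nonlinear regression of ≥8 points, mean ± SD; generally 2–3 independent determinations.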

[2] = Inhibition of Plasmodium falciparum IspC expressed in recombinant Escherichia coli M15 by photometric assay
Outline: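 His-tagged enzyme from E. coli M15 pREP4 pQEIspCplasart20, induced with 1 mM IPTG overnight at 30 °C, Ni-imidazole purified, about 95% pure. Inhibitor 1:3 over about 200–0.003 μM. DXP start, final 0.5–5.0 mM. 340 nm, room temperature. Nonlinear-regression IC50, ≥8 points.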

Plasmodium falciparum [3] = test: Antimicrobial activity against chloroquine-sensitive blood stage forms of Plasmodium falciparum 3D7 after 3 days by HRP2-based ELISA; type: functional, organism-based; conditions: 3D7, 72 h
Outline: (§1)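 Sorbitol-synchronized ring-stage parasites (0.05% parasitemia, 1.5% hematocrit, O Rh+ erythrocytes) in RPMI 1640/HEPES/glutamine/gentamycin/0.5% Albumax, 37 °C, 5% CO2, 5% O2. Added to plates precoated with 3-fold compound dilutions from DMSO stocks; 3-day incubation; plates freeze-thawed twice; HRP2 ELISA. Chloroquine control each run. IC50 from nonlinear regression of log concentration-response; mean of two independent duplicate determinations.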

[4] = biological target: T1, 1-deoxy-D-xylulose 5-phosphate reductoisomerase (Mycobacterium tuberculosis, UniProt P9WNS1); test: Inhibition of Mycobacterium tuberculosis IspC by photometric assay
T1 sequence (P9WNS1 whole entry): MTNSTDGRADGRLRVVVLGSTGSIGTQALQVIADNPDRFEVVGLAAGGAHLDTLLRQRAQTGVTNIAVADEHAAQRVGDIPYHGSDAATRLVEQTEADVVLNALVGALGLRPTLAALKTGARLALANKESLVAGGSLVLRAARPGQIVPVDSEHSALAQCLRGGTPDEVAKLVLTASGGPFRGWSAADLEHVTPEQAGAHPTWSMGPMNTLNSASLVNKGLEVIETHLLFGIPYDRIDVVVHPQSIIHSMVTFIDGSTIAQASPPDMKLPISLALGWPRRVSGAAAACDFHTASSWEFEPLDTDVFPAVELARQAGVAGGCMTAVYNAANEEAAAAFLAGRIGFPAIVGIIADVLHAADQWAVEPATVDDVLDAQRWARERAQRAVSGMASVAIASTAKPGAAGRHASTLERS
Outline: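 Photometric NADPH-consumption assay at pH 7.6 (Tris) with 5 mM MgCl2, 5 mM DTT, 0.5 mM NADPH and 0.02 U IspC. Inhibitor 1:3 series covered about 200–0.003 μM. Started with 1-deoxy-D-xylulose 5-phosphate (0.5–5.0 mM final); A340 read at room temperature.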

Plasmodium falciparum [5] = test: Antimicrobial activity against chloroquine-resistant blood stage forms of Plasmodium falciparum Dd2 after 3 days by HRP2-based ELISA; type: functional, organism-based; conditions: Dd2, 72 h; outline: as §1

Compound	IC50 [1]	IC50 [2]	IC50 (Plasmodium falciparum [3])	IC50 [4]	IC50 (Plasmodium falciparum [5])	Ki [2]
O=C(CCC(c1ccc(F)c(F)c1)P(=O)(O)O)NO (stereo unspecified)	178 nM	3.9 nM	75 nM	3400 nM	65 nM	–
CN(O)C(=O)CCC(c1cccc2ccccc12)P(=O)(O)O (stereo unspecified)	3830 nM	9.4 nM	–	13000 nM	–	–
CN(O)C(=O)CCC(c1ccc(F)c(F)c1)P(=O)(O)O (stereo unspecified)	117 nM	3.4 nM	122 nM	770 nM	40 nM	–
CN(O)C(=O)CCC(c1ccc(Cl)c(Cl)c1)P(=O)(O)O (stereo unspecified)	208 nM	2.8 nM	–	280 nM	–	–
CN(O)C(=O)CCC(c1ccccc1)P(=O)(O)O (stereo unspecified)	243 nM	3.1 nM	90 nM	2000 nM	74 nM	–
Cc1ccc(C(CCC(=O)N(C)O)P(=O)(O)O)cc1 (stereo unspecified)	286 nM	14 nM	–	1800 nM	–	–
CN(O)C(=O)COC(c1ccccc1)P(=O)(O)O (stereo unspecified)	940 nM	37 nM	–	16000 nM	–	–
CN(O)C(=O)COC(c1cccc2ccccc12)P(=O)(O)O (stereo unspecified)	4600 nM	39 nM	–	15000 nM	–	–
CN(O)C(=O)COC(c1ccc(F)c(F)c1)P(=O)(O)O (stereo unspecified)	240 nM	12 nM	–	4600 nM	–	–
CN(O)C(=O)COC(c1ccc(Cl)c(Cl)c1)P(=O)(O)O (stereo unspecified)	200 nM	14 nM	–	1600 nM	–	–
Cc1ccc(C(OCC(=O)N(C)O)P(=O)(O)O)cc1 (stereo unspecified)	320 nM	25 nM	–	4000 nM	–	–
O=C(COC(c1ccccc1)P(=O)(O)O)NO (stereo unspecified)	20000 nM	1500 nM	–	466000 nM	–	–
CN(O)C(=O)CS[C@@H](c1ccccc1)P(=O)(O)O	5.1 nM	9.4 nM	–	120 nM	–	1.7 nM
CN(O)C(=O)CS[C@H](c1ccccc1)P(=O)(O)O	4000 nM	12000 nM	–	83000 nM	–	2200 nM
O=C(CCC(c1ccccc1)P(=O)(O)O)NO (stereo unspecified)	592 nM	12 nM	400 nM	14000 nM	570 nM	–
O=C(COC(c1ccc(F)c(F)c1)P(=O)(O)O)NO (stereo unspecified)	49000 nM	3900 nM	> 50000 nM	> 500000 nM	–	–
CN(O)C(=O)CSC(c1ccccc1)P(=O)(O)O (racemic)	8.2 nM	24 nM	30 nM	280 nM	75 nM	4.4 nM
CN(O)C(=O)CSC(c1ccc(F)c(F)c1)P(=O)(O)O (racemic)	8.5 nM	14 nM	111 nM	42 nM	88 nM	–
CN(O)C(=O)CSC(c1ccc(Cl)c(Cl)c1)P(=O)(O)O (racemic)	5.9 nM	4.5 nM	91 nM	9.2 nM	85 nM	–
CN(O)C(=O)CSC(c1cccc2ccccc12)P(=O)(O)O (racemic)	140 nM	9.8 nM	380 nM	550 nM	510 nM	–
Cc1ccc(C(SCC(=O)N(C)O)P(=O)(O)O)cc1 (racemic)	33 nM	18 nM	111 nM	110 nM	95 nM	–
O=C(CSC(c1ccccc1)P(=O)(O)O)NO (racemic)	600 nM	110 nM	2900 nM	15000 nM	3770 nM	–
O=C(CSC(c1ccc(F)c(F)c1)P(=O)(O)O)NO (racemic)	77 nM	15 nM	160 nM	1700 nM	330 nM	–
O=C(CSC(c1ccc(Cl)c(Cl)c1)P(=O)(O)O)NO (racemic)	44 nM	200 nM	540 nM	720 nM	870 nM	–
O=CN(O)CCCP(=O)(O)O [FOSMIDOMYCIN]	221 nM	–	–	–	–	–
